Consider twelve molecules from ChEMBL document CHEMBL1137906, “Microwave assisted synthesis of 2-(4-substituted piperazin-1-yl)-1,8-naphthyridine-3-carbonitrile as a new class of serotonin 5-HT3 receptor antagonists” (Bioorg Med Chem Lett, 2004).

A short description of the experiment: Antagonism of 2-methyl-5-HT effect on 5-hydroxytryptamine 3 receptor in isolated guinea pig ileum. It is filed as functional, tissue-based. As to conditions: Cavia porcellus, read-out: pA2 (converted). The essentials:
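Longitudinal muscle-myenteric plexus strip from guinea pig ileum, prepared by a literature method. Equilibrated 30 min at 500 mg resting tension in Tyrode solution, ca. 37°C, constant aeration. Agonist 2-methyl-5-HT added noncumulatively at 15 min intervals; antagonism of its contractile response measured. Values are means of three separate experiments.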

For the molecule `N#Cc1cc2cccnc2nc1N1CCN(c2ccccn2)CC1`, the Kb is 126000 nM. Turning to `CN1CCN(c2nc3ncccc3cc2C#N)CC1`, the Kb was 39.8 nM. The same measure for `COc1ccc(N2CCN(c3nc4ncccc4cc3C#N)CC2)cc1`: 12600 nM; for `N#Cc1cc2cccnc2nc1N1CCN(c2ccc([N+](=O)[O-])cc2)CC1`: 158000 nM. Consider `CCN1CCN(c2nc3ncccc3cc2C#N)CC1`, for which the Kb is 79.4 nM. As for `N#Cc1cc2cccnc2nc1N1CCN(c2ccccc2)CC1`, the Kb is 2000 nM. The result for `COc1cccc(N2CCN(c3nc4ncccc4cc3C#N)CC2)c1` reads 1000 nM; that for `N#Cc1cc2cccnc2nc1N1CCN(Cc2ccccc2)CC1`, 7940 nM; that for `COc1ccccc1N1CCN(c2nc3ncccc3cc2C#N)CC1`, 3980 nM.

Take `C=CCN1CCN(c2nc3ncccc3cc2C#N)CC1`: the Kb was 6.31 nM. The same measure for `N#Cc1cc2cccnc2nc1N1CCNCC1`: 316 nM; for `Cc1nccn1CC1CCc2c(c3ccccc3n2C)C1=O` (configuration not stated) [ONDANSETRON]: 126 nM.
